Measurements as given in PMC3838623 (Journal of Pharmaceutical Sciences, 2013).
Where two headings read alike, the source gives them in different places.

Experiments:
plasma proteins [1] = conditions: cited from earlier work
plasma proteins [2] = conditions: liraglutide concentration 10^2 pM, cited from earlier work
[3] = cited from earlier work
[4] = tested on: plasma proteins (human plasma); experiment: Reiterated stepwise equilibrium dialysis, plasma protein binding; type: in vitro ADME; conditions: two-sided ANOVA
Outline: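 Human plasma spiked with test compound (final 10^6, 10^4 or 10^2 pM) was placed in a 1.0 mL dialysis sac inside a buffer chamber pre-coated with compound-containing buffer. Compound was present in both chambers at inner–outer ratios of 100:1 or 50:1. Dialysis ran 4–5 h at 37 ± 2°C with slow rotation, in triplicate, with radioactivity counting. % bound relative to pre-incubation; mean (SD) analysed by two-sided ANOVA for gender and concentration.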

| estimated difference in protein binding, 10^2 pM compared with 10^4 pM ([4]; p = 0.581) [%] | estimated difference in protein-bound liraglutide, females vs. males ([4]; p = 0.593) [%] | Substance | plasma protein binding (plasma proteins [1]) | mean (SD) unbound percentage (plasma proteins [2]; healthy subjects) | mean (SD) unbound percentage (plasma proteins [2]; subjects with mild hepatic impairment) | plasma half-life [3] | liraglutide pharmacokinetics in renal impairment ([3]; subjects with mild-to-severe renal impairment versus healthy subjects) |
| --- | --- | --- | --- | --- | --- | --- | --- |
| – | – | exenatide: GLP-1 receptor agonist with shorter duration of action, twice-daily administration | does not demonstrate significant levels of plasma protein binding | – | – | – | – |
| 0.05 | −0.18 | liraglutide | – | 0.53% (0.46) | 0.59% (0.61) | approximately 13 h | not altered |
